# Results taken from PMC7702297 (Journal of the American Chemical Society, 2020).
# Like-named read-outs stand apart in the source and are kept apart here.
# Assays:
# [1] = test system: RAW 264.7 macrophage cells; experiment: Intracellular ROS by DHE fluorescence in PMA-treated macrophages; assay type: cell-based; conditions: PMA 1 μg/mL 3 h; DHE 10 μM 30 min
# RAW 264.7 cells = experiment: Cytotoxicity
# [2] = Conventional and cryogenic TEM of self-assembled nanostructures; assay type: physicochemical
# [3] = H2S release measured with H2S-sensitive electrochemical probe; assay type: physicochemical
# [4] = test system: RAW 264.7 macrophage cells; experiment: Protection from PMA-induced cytotoxicity; assay type: cell-based
# [5] = Nile Red assay, critical aggregation concentration; assay type: physicochemical; conditions: Nile Red fluorescence; 10 mM phosphate buffer pH 7.4, room temperature
# Outline: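 Test compound dissolved in 10 mM phosphate buffer pH 7.4 at room temperature, where it self-assembles. Nile Red fluorescence intensity was recorded across a series of test compound concentrations. CAC was calculated from the rise in intensity with concentration, taken as Nile Red solubilisation in the hydrophobic domain.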
# Static light scattering = assay type: physicochemical; conditions: average
# [6] = PMA 2 μg/mL 3 h, Cys 800 μM, AdKOKOEE and AdKSKSE 200 μM (+ Cys), GYY4137 and Na2S 400 μM, Figure 4B
# [7] = conventional and cryo-TEM, PB 10 mM pH 7.4, 1 mM
compound,measurement,setting,value
"CCCCCCCCCCCCCC(=O)O[C@@H]1[C@@H](C)[C@@]2(O)[C@@H](C=C(CO)C[C@]3(O)C(=O)C(C)=C[C@@H]23)[C@@H]2C(C)(C)[C@]12OC(C)=O [PMA, phorbol 12-myristate 13-acetate]","ROS level (DHE red fluorescent signal) after PMA alone, versus untreated cells",[1],much brighter
same,concentration inducing significant cytotoxicity,RAW 264.7 cells; Figure 4A,≥ 1000 ng/mL
same,cell viability after PMA alone,RAW 264.7 cells; PMA 2 μg/mL,67%
AdKSKSE,average length of short nanoworms,"[2]; conventional TEM, UA stained, PB 10 mM pH 7.4, 100 μM",33±2 nm
same,H2S release rate relative to AdKsKsEE,"[3]; Figure S13, both contain two SATO units and release similar amounts",somewhat faster
same,protective effect on viability of PMA-treated cells,[4]; [6],"some cell protective ability, but it was not as good as AdKSKSEE"
"C1COCCN1.COc1ccc(P(=S)(S)N2CCOCC2)cc1 (stereo not drawn) [GYY4137, reference compound]",protective effect on viability of PMA-treated cells,[4],Neither affected cell viability
"N[C@@H](CS)C(=O)O [Cys, cysteine, reference compound]",protective effect on viability of PMA-treated cells,[4]; [6],Neither treatment with Cys alone nor treatment with a combination of the non-H2S-releasing control peptide (AdKOKOEE) and Cys showed any protective effect
"[Na+].[Na+].[S-2] [Na2S, sodium sulfide, reference compound]",protective effect on viability of PMA-treated cells,[4],Neither affected cell viability
AdKSKSEE,critical aggregation concentration (CAC),[5],27 µM
same,average external diameter of crescent nanostructures,[2]; [7],28±3 nm
same,average width of crescent nanostructures,[2]; [7],5±1 nm
same,"aggregation number, estimate from nanocrescent volume",[2]; nanocrescent volume from TEM dimensions divided by estimated molecular volume,560
same,aggregation number (molecules per crescent nanostructure),Static light scattering,600
same,H2S release peaking time,"[3]; PHDC 1 mM + Cys 4 mM in PB at rt, electrochemical probe, average of three runs",125 ± 15 min
same,H2S release without Cys,"[3]; PHDC 1 mM in PB at rt, no Cys, electrochemical probe",minimal H2S was detected
same,cell viability on co-treatment with PMA,"[4]; PMA 2 μg/mL, AdKSKSEE 200 μM + Cys 800 μM, 3 h, three experiments with five replicates",95%
AdKOKOEE,protective effect on viability of PMA-treated cells,[4]; [6],Neither treatment with Cys alone nor treatment with a combination of the non-H2S-releasing control peptide (AdKOKOEE) and Cys showed any protective effect
